Results: ChEMBL document CHEMBL1122035, “Preparation and evaluation of 2-substituted anthraquinones based on the anthracyclines” (1982)

Legend:
Nucleic Acid [1] = assay: DNA binding property and activity expressed as Kn; assay type: nucleic-acid assay
How it was run: (§1)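 Absorbance read at the unbound-drug λmax after 5-min equilibration, against a buffer blank. K and n were obtained by nonlinear regression of absorbance against cumulative DNA volume, using a one- or two-site model.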

Mus musculus [2] = assay: In vivo antitumor activity against P-388 leukemia in mice at the dose of 200 mg/kg.; assay type: functional
How it was run: (§2)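 P-388 leukemia in mice; compounds given as hydrochloride salts. Screening was done by the NCI Drug Research and Development Program. Result expressed as T/C (%).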

Nucleic Acid [3] = assay: DNA binding property and activity expressed as K; assay type: nucleic-acid assay; how it was run: as §1
Mus musculus [4] = assay: In vivo antitumor activity against P-388 leukemia in mice at the dose of 40 mg/kg.; assay type: functional; how it was run: as §2
Mus musculus [5] = assay: In vivo antitumor activity against P-388 leukemia in mice at the dose of 100 mg/kg.; assay type: functional; how it was run: as §2
Mus musculus [6] = assay: In vivo antitumor activity against P-388 leukemia in mice at the dose of 5 mg/kg.; assay type: functional; how it was run: as §2
Mus musculus [7] = assay: In vivo antitumor activity against P-388 leukemia in mice at the dose of 50 mg/kg.; assay type: functional; how it was run: as §2

| Structure (SMILES) | Kn (Nucleic Acid [1]) [M⁻¹] | T/C (Mus musculus [2]) [%] | K (Nucleic Acid [3]) [M⁻¹] | T/C (Mus musculus [4]) [%] | T/C (Mus musculus [5]) [%] | T/C (Mus musculus [6]) [%] | T/C (Mus musculus [7]) [%] |
| --- | --- | --- | --- | --- | --- | --- | --- |
| CN(C)CCCNC(=O)c1ccc2c(c1)C(=O)c1ccccc1C2=O.Cl | 11000 | 115 | 59000 | – | – | – | – |
| CCN(CC)CCCC(C)NC(=O)Cc1cc(O)c2c(c1O)C(=O)c1ccccc1C2=O.Cl (stereo not given) | 49000 | – | 308000 | 125 | – | – | – |
| CN(C)CCNC(=O)Cc1cc(O)c2c(c1O)C(=O)c1ccccc1C2=O.Cl | 75000 | – | 289000 | – | 118 | – | – |
| CCN(CC)CCCC(C)NC(=O)c1ccc2c(c1O)C(=O)c1ccccc1C2=O.Cl (stereo not given) | 10100 | – | 78000 | – | – | 106 | – |
| CCN(CC)CCNC(=O)c1ccc2c(c1)C(=O)c1ccccc1C2=O.Cl | – | 119 | – | – | – | – | – |
| CN(C)CCCNC(=O)Cc1cc(O)c2c(c1O)C(=O)c1ccccc1C2=O.Cl | 65000 | – | 259000 | – | – | – | 106 |
| CCN(CC)CCCNC(=O)Cc1cc(O)c2c(c1O)C(=O)c1ccccc1C2=O.Cl | 29000 | – | 127000 | – | – | – | 108 |
| CCN(CC)CCNC(=O)Cc1cc(O)c2c(c1O)C(=O)c1ccccc1C2=O.Cl | 100000 | – | 529000 | – | 106 | – | – |
| CN(C)CCCNC(=O)c1ccc2c(c1O)C(=O)c1ccccc1C2=O.Cl | 9400 | – | 78000 | – | – | – | 118 |
| CCN(CC)CCCC(C)NC(=O)c1ccc2c(c1)C(=O)c1ccccc1C2=O.Cl (stereo not given) | – | 127 | – | – | – | – | – |
| CCN(CC)CCCNC(=O)c1ccc2c(c1O)C(=O)c1ccccc1C2=O | 12900 | – | 92000 | – | – | – | – |
| CCN(CC)CCNC(=O)c1ccc2c(c1O)C(=O)c1ccccc1C2=O | 9100 | – | 46000 | – | – | – | – |
